According to ChEMBL document CHEMBL4251645, “Synthesis of C3-Neoglycosides of digoxigenin and their anticancer activities” (2018):
Calls of active or inactive are those of the source. The rule behind the calls is not given here.

Columns and labels:
NCI-H460 [1] = test: Induction of Nur77 protein expression in human NCI-H460 cells at 20 nM after 3 hrs by Western blot assay; type: functional, cell-based
In short: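 NIH-H460 cells exposed to 20 nM glycoside for 3 h and lysed. Equal lysate amounts run on 8% SDS-PAGE and blotted to PVDF, then blocked in 5% milk/TBST for 1 h. Anti-Nur77 (1:1000) applied overnight at 4 °C, secondary antibody for 1 h, ECL detection. β-actin (1:10000) reprobe served as loading control.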

NCI-H460 [2] = test: Cytotoxicity against human NCI-H460 cells assessed as reduction in cell viability at 50 nM after 48 hrs by MTT assay; type: functional, cell-based
In short: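 NIH-H460 cells (ATCC; RPMI 1640, 10% FBS, L-glutamine, penicillin/streptomycin) seeded at 3 × 10^3/well, then given medium with 50 nM glycoside for 48 h. MTT ([…]) added for 4 h at 37 °C, formazan dissolved in DMSO, absorbance at 560 nm.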

[3] = molecular target: Nuclear receptor subfamily 4immunitygroup A member 1 (Homo sapiens) (UniProt P22736); test: Induction of Nur77 protein translocation from nucleus to cytoplasm in human NCI-H460 cells at 20 nM after 9 hrs by DAPI staining based immunofluorescence microscopic method; type: cell-based
Nuclear receptor subfamily 4immunitygroup A member 1 (Homo sapiens), sequence (P22736 whole entry): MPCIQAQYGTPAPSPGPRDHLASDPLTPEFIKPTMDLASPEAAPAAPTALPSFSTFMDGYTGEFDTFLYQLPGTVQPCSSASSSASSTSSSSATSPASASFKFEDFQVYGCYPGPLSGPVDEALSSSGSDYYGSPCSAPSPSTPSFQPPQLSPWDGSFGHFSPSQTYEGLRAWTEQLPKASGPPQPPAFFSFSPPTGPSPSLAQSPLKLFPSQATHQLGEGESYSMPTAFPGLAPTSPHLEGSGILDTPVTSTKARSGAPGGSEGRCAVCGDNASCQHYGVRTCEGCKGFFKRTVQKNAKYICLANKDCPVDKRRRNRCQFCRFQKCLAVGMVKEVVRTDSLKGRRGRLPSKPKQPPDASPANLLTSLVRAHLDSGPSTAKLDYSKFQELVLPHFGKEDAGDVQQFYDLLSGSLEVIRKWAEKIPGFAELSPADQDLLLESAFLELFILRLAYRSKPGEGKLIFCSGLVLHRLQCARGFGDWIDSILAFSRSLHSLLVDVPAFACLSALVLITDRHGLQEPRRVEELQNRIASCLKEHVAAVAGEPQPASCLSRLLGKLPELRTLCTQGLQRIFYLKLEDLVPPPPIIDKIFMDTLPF
In short: (§1)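 NIH-H460 cells given 20 nM glycoside for 3, 6 and 9 h. Cells permeabilized with 0.1% Triton X-100 for 15 min and blocked in 1% BSA for 30 min. Anti-Nur77 applied at 37 °C for 1 h, then Cy3 anti-rabbit IgG for 30 min at room temperature. DAPI stained nuclei; confocal imaging scored Nur77 nuclear versus cytoplasmic location.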

[4] = molecular target: Nuclear receptor subfamily 4immunitygroup A member 1 (Homo sapiens) (UniProt P22736); test: Induction of Nur77 protein translocation from nucleus to cytoplasm in human NCI-H460 cells at 20 nM by DAPI staining based immunofluorescence microscopic method; type: cell-based; details: TDE = time-dependent effect; in short: as §1
NCI-H460 [5] = test: Induction of apoptosis in human NCI-H460 cells assessed as live cells at 20 nM after 12 hrs by Annexin V-FITC/propidium iodide staining based flow cytometry (reference value: 91.81%); type: functional
In short: (§2)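 NIH-H460 cells seeded at 1 × 10^5/well and given 20 nM glycoside for 12 h. Cells trypsinized, spun at 1,500 rpm for 5 min and resuspended in Annexin V binding buffer. Annexin V-FITC stain for 15 min, then propidium iodide for 5 min. Populations quantified by FACS Calibur flow cytometry.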

NCI-H460 [6] = test: Induction of apoptosis in human NCI-H460 cells assessed as early apoptotic cells at 20 nM after 12 hrs by Annexin V-FITC/propidium iodide staining based flow cytometry (reference value: 4.72%); type: functional; in short: as §2
NCI-H460 [7] = test: Induction of apoptosis in human NCI-H460 cells assessed as late apoptotic cells at 20 nM after 12 hrs by Annexin V-FITC/propidium iodide staining based flow cytometry (reference value: 2.54%); type: functional; in short: as §2
NCI-H460 [8] = test: Induction of apoptosis in human NCI-H460 cells assessed as necrotic cells at 20 nM after 12 hrs by Annexin V-FITC/propidium iodide staining based flow cytometry (reference value: 0.93%); type: functional; in short: as §2
NCI-H460 [9] = test: Induction of apoptosis in human NCI-H460 cells assessed as live cells after 12 hrs by Annexin V-FITC/propidium iodide staining based flow cytometry (reference value: 91.81%); type: functional
NCI-H460 [10] = test: Induction of apoptosis in human NCI-H460 cells assessed as early apoptotic cells after 12 hrs by Annexin V-FITC/propidium iodide staining based flow cytometry (reference value: 4.72%); type: functional
NCI-H460 [11] = test: Induction of apoptosis in human NCI-H460 cells assessed as late apoptotic cells after 12 hrs by Annexin V-FITC/propidium iodide staining based flow cytometry (reference value: 2.54%); type: functional
NCI-H460 [12] = test: Induction of apoptosis in human NCI-H460 cells assessed as necrotic cells after 12 hrs by Annexin V-FITC/propidium iodide staining based flow cytometry (reference value: 0.93%); type: functional

SMILES: C[C@]12CC[C@H](OC3O[C@H](CO)[C@H](O)[C@H](O)[C@H]3O)C[C@H]1CC[C@@H]1[C@@H]2C[C@@H](O)[C@]2(C)[C@@H](C3=CC(=O)OC3)CC[C@]12O (stereo not given in full)
- Activity (NCI-H460 [1]): Active

SMILES: C[C@]12CC[C@H](OC3OC[C@@H](O)[C@@H](O)[C@H]3O)C[C@H]1CC[C@@H]1[C@@H]2C[C@@H](O)[C@]2(C)[C@@H](C3=CC(=O)OC3)CC[C@]12O (stereo not given in full)
- Activity (NCI-H460 [2]): Active
- Activity (NCI-H460 [1]): Active
- Activity [3]: Active
- Activity [4]: Tde
- Activity (NCI-H460 [5]): 83.97%
- Activity (NCI-H460 [6]): 10.21%
- Activity (NCI-H460 [7]): 4.58%
- Activity (NCI-H460 [8]): 1.24%

SMILES: C[C@]12CC[C@H](OC3O[C@H](CO)[C@@H](O[C@@H]4O[C@H](CO)[C@H](O)[C@H](O)[C@H]4O)[C@H](O)[C@H]3O)C[C@H]1CC[C@@H]1[C@@H]2C[C@@H](O)[C@]2(C)[C@@H](C3=CC(=O)OC3)CC[C@]12O (stereo not given in full)
- Activity (NCI-H460 [1]): Active

SMILES: C[C@]12CC[C@@H](OC3O[C@H](CO)[C@@H](O)[C@H](O)[C@@H]3O)C[C@H]1CC[C@@H]1[C@@H]2C[C@@H](O)[C@]2(C)[C@@H](C3=CC(=O)OC3)CC[C@]12O (stereo not given in full)
- Activity (NCI-H460 [1]): Active

SMILES: C[C@@H]1OC(O[C@H]2CC[C@@]3(C)[C@H](CC[C@@H]4[C@@H]3C[C@@H](O)[C@]3(C)[C@@H](C5=CC(=O)OC5)CC[C@]43O)C2)[C@@H](O)[C@H](O)[C@@H]1O (stereo not given in full)
- Activity (NCI-H460 [2]): Active
- Activity (NCI-H460 [1]): Active
- Activity [3]: Active
- Activity [4]: Tde
- Activity (NCI-H460 [5]): 61.75%
- Activity (NCI-H460 [6]): 25.02%
- Activity (NCI-H460 [7]): 9.01%
- Activity (NCI-H460 [8]): 4.21%

SMILES: C[C@]12CC[C@H](OC3O[C@H](CO)[C@@H](O)[C@H](O)[C@H]3O)C[C@H]1CC[C@@H]1[C@@H]2C[C@@H](O)[C@]2(C)[C@@H](C3=CC(=O)OC3)CC[C@]12O (stereo not given in full)
- Activity (NCI-H460 [2]): Active

SMILES: C[C@@H]1OC(O[C@H]2CC[C@@]3(C)[C@H](CC[C@@H]4[C@@H]3C[C@@H](O)[C@]3(C)[C@@H](C5=CC(=O)OC5)CC[C@]43O)C2)[C@H](O)[C@H](O)[C@H]1O (stereo not given in full)
- Activity (NCI-H460 [2]): Active
- Activity (NCI-H460 [1]): Active
- Activity [3]: Active
- Activity [4]: Tde
- Activity (NCI-H460 [5]): 83.59%
- Activity (NCI-H460 [6]): 9.35%
- Activity (NCI-H460 [7]): 5.5%
- Activity (NCI-H460 [8]): 1.55%

SMILES: C[C@H]1O[C@@H](O[C@H]2[C@@H](O)CC(O[C@H]3CC[C@@]4(C)[C@H](CC[C@@H]5[C@@H]4C[C@@H](O)[C@]4(C)[C@@H](C6=CC(=O)OC6)CC[C@]54O)C3)O[C@@H]2C)C[C@H](O)[C@@H]1O (stereo not given in full)
- Activity (NCI-H460 [1]): Active

SMILES: C[C@]12CC[C@@H](O)C[C@H]1CC[C@@H]1[C@@H]2C[C@@H](O)[C@]2(C)[C@@H](C3=CC(=O)OC3)CC[C@]12O
- Activity (NCI-H460 [1]): Active

SMILES: C[C@H]1O[C@@H](O[C@H]2[C@@H](O)C[C@H](O[C@H]3[C@@H](O)C[C@H](O[C@H]4CC[C@@]5(C)[C@H](CC[C@@H]6[C@@H]5C[C@@H](O)[C@]5(C)[C@@H](C7=CC(=O)OC7)CC[C@]65O)C4)O[C@@H]3C)O[C@@H]2C)C[C@H](O)[C@@H]1O [DIGOXIN]
- Activity (NCI-H460 [9]): 90.71%
- Activity (NCI-H460 [10]): 4.06%
- Activity (NCI-H460 [11]): 4.64%
- Activity (NCI-H460 [12]): 0.6%

SMILES: C[C@]12CC[C@H](OC3O[C@H](CO)[C@@H](O[C@@H]4O[C@H](CO)[C@@H](O)[C@H](O)[C@H]4O)[C@H](O)[C@H]3O)C[C@H]1CC[C@@H]1[C@@H]2C[C@@H](O)[C@]2(C)[C@@H](C3=CC(=O)OC3)CC[C@]12O (stereo not given in full)
- Activity (NCI-H460 [1]): Active
